Measurements published in PMC8978309 (Materials Advances, 2022).

Columns and labels:
[1] = test system: human breast cancer MDA-MB-231 cell line; test: AlamarBlue cytotoxicity assay, MDA-MB-231; format: cell-based; conditions: for IC50: Homo sapiens; for relative cell live (%RCL): MDA-MB-231, 15 μM
Outline: (§1)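 MDA-MB-231 cells grown in DMEM with 1% Pen-Strep and 10% FBS at 37 °C, 5% CO2. Seeded at 2.5 × 10^5 cell per mL, then preincubated 24 h. […] Read-out: 10% AlamarBlue in PBS, 4 h, fluorescence ex 560/em 590 nm, normalised to medium control (100%). IC50 by nonlinear regression; triplicates, mean, SD, %CV.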

[2] = AlamarBlue cytotoxicity assay, MDA-MB-231; format: cell-based, human; conditions: human, MDA-MB-231 cells
Outline: as §1

[3] = cited from earlier work
[4] = Dissolution profile in FaSSGF; format: physicochemical; conditions: FaSSGF pH 1.60, 37 °C
Outline: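 Test compound stirred in 100 mL fasted-state simulated gastric fluid (HCl/NaCl, pH 1.60) at 37 °C and 150 rpm for 36 h. Dissolved drug quantified directly by UV absorbance at 208 nm (400–200 nm scan) against a reagent blank.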

[5] = test system: normal osteoblast-like hFOB 1.19 cell line; test: AlamarBlue cytotoxicity assay, hFOB 1.19; format: cell-based, human; conditions: for IC50: Homo sapiens
Outline: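 hFOB 1.19 osteoblast-like cells grown in 1:1 DMEM:F-12 with 0.3 mg mL−1 G418 and 10% FBS at 34 °C, 5% CO2. Seeded at 2.5 × 10^5 cell per mL, then preincubated 24 h at 34 °C. Exposed 24, 48 or 72 h to two-fold dilutions (0–200 μM), or to 1.9–15 μM. Read-out: 10% AlamarBlue, 4 h, fluorescence 560/590 nm, relative to medium control. IC50 by nonlinear regression; triplicates.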

Hydroxyapatite = format: binding; conditions: PBS pH 7.40, 37 °C
Outline: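 20 mg synthetic hydroxyapatite incubated with 3 mL test compound in PBS (0.5 mg mL−1) at 37 °C for 0–11 d. Controls were compound alone and HA alone in PBS. Supernatant collected daily and centrifuged (1500 rpm, 8 min). Bound fraction derived from the fall in supernatant absorbance at 208 nm. Experimental groups done in duplicate.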

[6] = Dissolution profile in PBS; format: physicochemical; conditions: PBS pH 7.40, 37 °C
Outline: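 Powdered test compound dissolved in 100 mL PBS (pH 7.40) at 37 °C with constant stirring at 150 rpm for 48 h. Release followed by UV absorbance at 208 nm (scan 400–200 nm) against a reagent blank.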

With `O=P(O)(O)C(O)(Cn1ccnc1)P(=O)(O)O` [ZOLE, zoledronate] the IC50 ([1]; MDA-MB-231, 24 h) was > 200 µM, the IC50 ([1]; MDA-MB-231, 48 h) was > 200 µM and the IC50 ([1]; MDA-MB-231, 72 h) was 35 ± 4 µM. The “%RCL” value ([1]; MDA-MB-231, 3.8 μM, time not stated (Fig. 9b)) was ~100%, the “relative cell live (%RCL)” value ([1]; 48 h) was 80 ± 2% and the “relative cell live (%RCL)” value ([1]; 72 h) was 58 ± 2%. For the same compound, the viability at 1.9 µM [2] was ~100%, the bioavailability [3] was < 1% and the maximum plasma concentration [3] was 1 µM. For the same compound, the “time to reach maximum dissolution / equilibrium solubility” value [4] was 3 h, the IC50 ([5]; 24 h) was > 200 µM and the IC50 ([5]; 48 h) was 86 ± 3 µM. For the same compound, the IC50 ([5]; 72 h) was 49 ± 4 µM, the “cell death (cell viability result in words)” value ([5]; hFOB 1.19, 3.8–15 μM, after 24, 48, and 72 h) was “no significant cell death” and the “time to reach maximum binding to HA” value (Hydroxyapatite) was 8 days. The “maximum binding to HA” value (Hydroxyapatite; 0–11 d) was 82%, the “binding to HA” value (Hydroxyapatite; in 1 d) was 15% and the “time to reach maximum dissolution / equilibrium solubility” value [6] was 30 min. For the same compound, the “dissolution (ZOLE content released, maximum reached)” value ([6]; 150 rpm) was 100%.
